Rows were chosen to be rich in hits. Some 0.73% of all compounds tested hit in one or more screens of this group.
Tn6 DDE FP: DD(E)-Tn6 binding inhibition, primary FP screen; actives 0.21% (n = 370,000); inhibition, % at 8.3 µM; Fibrin DD(E) TRITC-Tn6 fluorescence polarization displacement;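 active means inhibition above a per-campaign cutoff: mean of compounds within control limits plus 3 SD, cut at about 15% in these data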
Target sequence (P02675 whole entry, looked up): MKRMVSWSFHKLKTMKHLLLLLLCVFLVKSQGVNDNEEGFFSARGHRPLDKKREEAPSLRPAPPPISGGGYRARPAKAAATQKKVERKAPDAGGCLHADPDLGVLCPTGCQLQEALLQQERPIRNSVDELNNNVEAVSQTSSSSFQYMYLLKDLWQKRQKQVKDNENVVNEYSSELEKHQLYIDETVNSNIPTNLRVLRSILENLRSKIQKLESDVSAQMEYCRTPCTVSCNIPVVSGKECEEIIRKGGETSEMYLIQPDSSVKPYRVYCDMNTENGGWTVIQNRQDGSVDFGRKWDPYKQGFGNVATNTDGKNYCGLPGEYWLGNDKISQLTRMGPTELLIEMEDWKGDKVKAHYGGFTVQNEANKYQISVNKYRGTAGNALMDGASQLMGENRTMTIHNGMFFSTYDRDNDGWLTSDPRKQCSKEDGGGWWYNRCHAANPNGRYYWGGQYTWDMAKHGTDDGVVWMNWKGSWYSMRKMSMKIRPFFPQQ
cardiac RTF act: cardiac RTF calcium sensitization. IANBD-labeled TnC RTF fluorescence at EC20 calcium; 0% EC20 calcium, 100% full calcium. activation, % at 7.2 µM. P19429+P45379. actives 0.24% (n = 340,000);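 active means activation above the mean over all tested compounds plus 3 SD, cut at about 30% in these data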;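 further: rise in fluorescence read as greater calcium sensitivity of cardiac thin filaments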
Cardiac RTF inh: cardiac RTF calcium desensitization; P19429+P45379; inhibition, % at 7.15 µM; IANBD-labeled cardiac RTF, Ca2+ fluorescence; AID 493244; actives 0.12% (n = 340,000);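 active means inhibition above the mean inhibition of all tested compounds plus 3 SD, cut at about 17% in these data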;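 further: assay run at fixed EC70 calcium of 1.6 mM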
C-LANA FP: blocks KSHV LANA C-terminal domain binding to DNA. MBP-C-LANA/FAM-LBS DNA binding, fluorescence polarization. inhibition, % at 9 µM. actives 0.078% (n = 340,000). AID 504423;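 active means highest replicate inhibition at or above 60% at 9 µM, even if other replicates fall short; inactive means all replicates below 60% inhibition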
Tn7 DDE FP: inhibitors of Tn7 peptide binding to human fibrin DD(E). FP displacement of FITC-Tn7 peptide from fibrin DD(E); 0% = median of compound wells per plate. inhibition, % at 8.3 µM. actives 0.13% (n = 370,000). AID 720508;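 active means inhibition above the mean of compounds falling within the control limits plus 3 SD of them, cut at about 14% in these data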
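Also added: labelled Tn7 tracer, 0.1 µM; Assay system: human fibrin DD(E) protein; Amount: 2 µM fibrin DD(E); Schedule: 10 min compound pre-incubation, 3 h probe incubation at room temperature; Repeats: one replicate per compound; Read-out basis: percent inhibition; Measured by: fluorescence polarization of the labelled Tn7 tracer.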
Keap1 Nrf2 FP: inhibitors of human Keap1-Nrf2 protein-protein interaction. Q14145. Keap1 Kelch-Nrf2 peptide fluorescence polarization, 1536-well. inhibition, % at 9.4 µM. actives 0.15% (n = 340,000); in the data active means inhibition above about 12%;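 further: human Keap1 Kelch domain with fluorescein labeled Nrf2 9mer peptide probe; higher means more block of Keap1 binding to Nrf2 peptide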
Tn6 DDE ctr: counter-screen hit for Tn6 peptide-fibrin DD(E) binding disruption. actives 2% (n = 680). inhibition, % at 8.3 µM. TRITC-Tn6 fluorescence polarization displacement; 0% = median of compound wells, not DMSO. shares compounds with Tn6 DDE FP;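 active means inhibition above the mean of test compounds lying between the control limits plus 3 SD of those, cut at about 14% in these data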
DDE Tn6 confirm: DD(E)-Tn6 binding inhibition, FP confirmation. shares compounds with Tn6 DDE FP. FP displacement of TRITC-Tn6 peptide from DD(E); 0% = per-plate median of test wells. inhibition, % at 8.3 µM. actives 10% (n = 680);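 active means inhibition above the mean of compounds lying within the control limits plus 3 SD, cut at about 16% in these data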
Numbers stand for hits; n = inactive; x = no result shown; + = active, no number; ! = not confirmed by another sample.

SMILES	Tn6 DDE FP	cardiac RTF act	Cardiac RTF inh	C-LANA FP	Tn7 DDE FP	Keap1 Nrf2 FP	Tn6 DDE ctr	DDE Tn6 confirm
Cc1nn(-c2ccc(F)cc2)c2c1cc(C#N)c1nc3ccccc3n12	16.2	n	n	n	n	n	n	n
C[C@H]1C(C(=O)N(C)C2CCCCC2)=Cc2c(n(-c3ccc(F)cc3)c(=O)n2CCCOc2ccccc2)C=C1c1ccccc1	n	x	x	x	n	x	x	x
C=C1CCN(c2ccc(C(=O)NCc3ccc(C)cc3)cc2[N+](=O)[O-])CC1	n	n	n	n	n	n	x	x
COc1ccc(C(=O)NCc2nnc(SCC(=O)Nc3cc(OC)ccc3OC)o2)cc1	15	n	n	n	n	n	n	n
Fc1ccc2nc(C3CCCCN3Cc3nc(CC4CC4)no3)[nH]c2c1 (centres undefined)	16	n	n	n	n	n	n	n
Cc1nc2c(ccc3nc(NC(=O)c4ccc5c(c4)OCCO5)sc32)s1	n	n	n	n	n	n	x	x
Brc1ccc2nc(-c3ccc(CN4CCC5(CC4)CNc4ccccc45)cc3)c(-c3ccccc3)nc2c1	n	x	x	x	n	x	x	x
O=S(=O)(Nc1nc2ccccc2nc1NCc1ccco1)c1ccc(Cl)cc1	n	n	n	n	n	n	x	x
O=C(COC(=O)CNC(=O)c1ccccc1F)Nc1ccc2[nH]c(=O)[nH]c2c1	n	n	n	n	n	n	x	x
N#CC(C#N)=c1ccc2c(c1)NC1(CCCCC1)N=2	42	n	n	n	n	n	n	34
COc1ccc(OC)c(-c2nnc(SCC(=O)N3CCOCC3)o2)c1	19	n	n	n	n	n	n	n
C=C1CCN(c2ccc(C(=O)NCc3ccc(OC)cc3)cc2[N+](=O)[O-])CC1	15.3	n	n	n	n	n	n	n
CCCCCCCCN1C(=O)[C@@H](CC(=O)NCCC(C)C)C[C@@]2(C(=O)OC)C1=C[C@H](C(C)(C)C)O[C@@H]2C	16	x	x	x	n	x	n	n
O=c1cc(CN(Cc2ccccc2)Cc2ccccc2)c2c(ccc3ccccc32)o1	n	x	x	x	n	x	x	x
CC(C)(C)c1ccc(S(=O)(=O)N2CCC(c3cn4ccccc4n3)CC2)cc1	n	x	x	x	n	x	x	x
COc1ccc(CNc2ncnc3cc(Cl)ccc23)cc1OC	16	n	n	n	n	n	n	n
C[C@H]1Cn2cnc(C(=O)N(C)Cc3ccccc3)c2C(=O)N1	n	x	x	x	n	x	x	x
CN(C)C(CNC(=O)c1cccc(S(=O)(=O)N2CCN(c3ccc(F)cc3)CC2)c1)c1ccccc1 (centres undefined)	n	n	n	n	n	n	x	x
COc1cccc(CNc2ncnc3cc(OC)c(OC)cc23)c1	n	n	n	n	n	n	x	x
COC(=O)c1cccc(NC(=S)N2CCN(c3ccccc3F)CC2)c1	18	n	n	n	n	n	n	n
Cc1ccc(CN2CCC2(C)C(=O)NC(C)C)cc1 (centres undefined)	n	x	x	x	n	x	x	x
CCCCN1C(=O)C(C(=O)OCc2ccccc2)CC2=C1CCCC2=O (centres undefined)	21.3	n	n	n	n	n	n	n
O=C(COC(=O)c1ccc(Sc2ncn[nH]2)c([N+](=O)[O-])c1)Nc1cccc(Cl)c1F	16	x	x	x	n	x	n	n
CC1CCCN(CCCNC(=O)c2ccc3c(c2)N(Cc2ccc(F)cc2)C(=O)c2ccccc2S3=O)C1 (centres undefined)	n	n	n	n	n	n	x	x
CCCCNC(=O)C1CCN(S(=O)(=O)c2ccc3c(c2)CC(C)N3C(=O)C2CC2)CC1 (centres undefined)	102.7	n	n	n	n	n	n	n
SMILES	Tn6 DDE FP	cardiac RTF act	Cardiac RTF inh	C-LANA FP	Tn7 DDE FP	Keap1 Nrf2 FP	Tn6 DDE ctr	DDE Tn6 confirm
CC1CCCN(CCCNC(=O)c2ccc3c(c2)N(Cc2cccc(Cl)c2)C(=O)c2ccccc2S3=O)C1 (centres undefined)	16	x	x	x	n	x	n	n
COC(=O)[C@]12C[C@H](CC(=O)N3CCCC3)C(=O)N(Cc3ccco3)C1=C[C@H](C1CCCC1)O[C@@H]2C	n	x	x	x	n	x	x	x
O=C(COc1ccccc1)Nc1cccc(-c2nn[nH]n2)c1	n	n	n	n	n	n	x	x
CCOc1ccc(CCN2C(=S)N([C@@H](Cc3ccc(O)cc3)CN3CCC[C@@H]3CN3C(=S)NC[C@@H]3CC(C)C)C[C@@H]2Cc2ccc(O)cc2)cc1	15.6	x	x	x	n	x	n	n
N=c1c2c(ccn1CCCCc1ccccc1)Oc1ccc3ccccc3c1C2c1ccccc1 (centres undefined)	n	x	x	x	n	x	x	x
Oc1ccc(C[C@H]2CNC(=S)N2C[C@H]2CCCN2C[C@H](Cc2ccccc2)N2C[C@H](Cc3ccc(O)cc3)N(CCc3ccccc3)C2=S)cc1	17.4	x	x	x	n	x	n	n
CCc1ccc(OCC(=O)Nc2ccc3oc(=O)ccc3c2)cc1	17.3	n	n	n	n	n	n	n
C=CCC12C=C(OC)C(=O)C(C1=O)C1c3ccccc3CC12 (centres undefined)	n	x	x	x	n	x	x	x
COc1cc([N+](=O)[O-])ccc1NC(=O)CCCOc1ccccc1	n	n	n	n	n	n	x	x
c1ccc(-c2nc(-n3ccnc3)nc(-n3ccnc3)n2)cc1	15.4	n	n	n	n	n	n	n
COc1cc(NC(=O)c2ccc(-c3cccnc3)c3ccoc23)cc(OC)c1OC	n	x	x	x	n	x	x	x
O=C(C1CCN(S(=O)(=O)c2ccccc2)CC1)N1CCN(c2ccccc2)CC1	15	n	n	n	n	n	n	n
COc1ccc(N2C(=O)c3n[nH]c(C(C)C)c3C2c2ccc(C)cc2)cc1 (centres undefined)	n	x	x	x	n	x	x	x
CCc1nc2ccc(C(=O)NCc3ccc(OC)cc3)cn2c1N(CC)CCOC	n	x	x	x	n	x	x	x
O=C(OCc1cc([N+](=O)[O-])cc2c1OCOC2)c1ccccn1	17.5	n	n	n	n	n	n	n
O=C(CSc1nnc(-c2ccccn2)n1Cc1ccco1)Nc1ccc2c(c1)OCO2	15	n	n	n	n	n	n	n
CC(=O)c1cccc(-c2ccnc3c2CC(C(=O)NCC2CCOCC2)O3)c1 (centres undefined)	n	x	x	x	n	x	x	x
Cc1ccc(-c2csc3nc4cc(C(=O)NC5CCC(O)CC5)ccc4c(=O)n23)cc1 (centres undefined)	17.3	n	n	n	n	n	n	n
COc1ccc2c(c1)CO[C@H]([C@H](O)CO)[C@H]2/C=C/c1ccccc1	n	x	x	x	n	x	x	x
CC(C)(C)c1ccc(-c2nnc(SCc3ccccc3)n2Cc2ccco2)cc1	n	x	x	x	n	x	x	x
O=C(Nc1nc2c(Br)cccc2s1)c1ccc2c(c1)OCCO2	38.1	x	x	x	n	x	n	n

Screening results from PubChem.
